Screening results from PubChem BioAssay.
tolC growth inh – growth inhibitors of E. coli BW25113 tolC mutant | hit rate 2.2% among 65,000 | AID 573 | growth inhibition, % at 10 µM (by protocol) | OD615;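 active = growth inhibition at or above a cutoff equal to the mean over every tested compound plus 3 SD, cut at about 60% in these data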;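 note: growth measured after 20 h incubation at 37 °C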
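Assay system: tolC-deleted E. coli BW25113. Medium: kanamycin-containing LB broth (50 µg/mL). Dosing: 10 µM final, single dose. Timing: bacterial growth with compound for 20 h at 37 °C. Detection: A615 absorbance measurement. Read-out basis: growth inhibition in percent.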
PostGolgi yeast – growth inhibition of a yeast mutant, post-Golgi transport screen | post-Golgi transport phenotypic cell assay | inhibition, % at 10 µM | hit rate 0.9% among 98,000;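 note: yeast cells grown in 1536-well plates; yeast grown about 18 h at 30C before absorbance read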
PLAP activator – activators of human placental alkaline phosphatase; P05187; purified PLAP enzyme, luminescent substrate read-out; hits give high values; activation fold at 20 µM; hit rate 1.2% among 96,000; AID 696; in the data active = activation fold above about 2
HePTP inh – inhibitors of human HePTP phosphatase; recombinant HePTP phosphatase activity, OD absorbance; hit rate 0.64% among 110,000; inhibition, % at 20 µM; P35236; in the data active = inhibition above about 50%
Target sequence (P35236 whole entry, looked up): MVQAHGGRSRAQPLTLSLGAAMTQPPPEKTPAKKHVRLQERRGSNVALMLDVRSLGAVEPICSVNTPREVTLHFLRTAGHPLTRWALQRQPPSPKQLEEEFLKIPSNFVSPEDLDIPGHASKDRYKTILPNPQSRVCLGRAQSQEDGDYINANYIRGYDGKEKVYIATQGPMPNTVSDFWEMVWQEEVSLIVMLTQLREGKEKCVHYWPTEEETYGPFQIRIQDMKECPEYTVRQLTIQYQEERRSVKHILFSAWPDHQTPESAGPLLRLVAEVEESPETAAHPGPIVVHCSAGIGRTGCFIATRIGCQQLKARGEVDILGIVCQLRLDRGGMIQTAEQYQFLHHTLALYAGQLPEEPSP
E coli WT exp – E. coli BW25113 growth inhibition, expanded screen. OD600 absorbance. growth inhibition, % at 100 µM. hit rate 0.15% among 98,000. AID 710;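 active = growth inhibition above about 50% at one test dose, limit read from the data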;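 note: growth measured after 20 h incubation at 37 °C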
PostGolgi ctrl – yeast control strain growth, post-Golgi counter-screen. efflux-deficient yeast background strain, growth absorbance A615, 16 h. inhibition, % at 10 µM. hit rate 5% among 98,000
Numbers stand for hits; 0 = inactive; - = not tested or not shown. Only some compounds are listed: those with a hit (about 5.4% of all), similar ones and a draw of the others. Cut-off read from the data, not from the text of the source, unless noted: active = inhibition above about 30%; inactive = the rest.

SMILES | tolC growth inh | PostGolgi yeast | PLAP activator | HePTP inh | E coli WT exp | PostGolgi ctrl
O=C(OC1CCCCC1)c1ccc(NC(=O)c2ccco2)cc1 | 96 | 0 | 0 | 0 | 0 | 0
O=C(O)CCN1C(=O)/C(=C/c2ccc(-c3ccc([N+](=O)[O-])cc3)o2)SC1=S | - | - | - | 0 | - | -
COC(=O)c1[nH]c2ccc(Cl)cc2c1NC(=O)CN1CCc2cc(OC)c(OC)cc2C1 | 0 | 0 | 0 | 0 | 0 | 31
Cc1ccnc2c(N3C(=O)C4C5c6ccccc6C(c6ccccc65)C4C3=O)cccc12 (stereo unspecified) | - | 69 | 0 | - | 0 | 74
CCN1CCc2c(sc(NC(=O)Nc3ccc(Cl)cc3)c2C(N)=O)C1 | - | - | - | 101 | - | -
O=C(O)CCCN1C(=O)/C(=C\c2ccc(-c3cccc([N+](=O)[O-])c3)o2)SC1=S | - | - | - | 97 | - | -
Cc1nnc(NC(=O)C2CCCN(S(=O)(=O)c3ccccc3C(F)(F)F)C2)s1 (stereo unspecified) | 0 | 0 | 0 | 0 | 0 | 42
CCCNS(=O)(=O)c1ccc(CCC(=O)N2CCN(c3ccc(OC)cc3)CC2)cc1 | - | 0 | 0 | - | 0 | 53
COc1ccc(CC(=O)Nc2sc3c(c2C(=O)Nc2ccccc2C)CCCC3)cc1 | - | - | - | 0 | - | -
CCc1cc2cccc(C)c2nc1SCC(=O)NNC(=O)c1ccco1 | - | 0 | 0 | - | 0 | 38
Cc1cc(C)c(Cn2cnc(-c3ccc([N+](=O)[O-])cc3)c2)c(C)c1 | - | 0 | 0 | - | 0 | 33
COc1ccc(N2C(=O)S/C(=C/c3cccc(Br)c3)C2=O)cc1 | - | - | - | 0 | - | -
CCN(CC)C(=O)CSc1nnc([C@@H](NC(=O)OC(C)(C)C)C(C)C)o1 | 0 | 0 | 0 | 0 | 0 | 0
Cc1nn(-c2ccccc2)c2c1C1(C(=O)N3c4c(cccc41)C(C)CC3(C)C)C(C#N)=C(N)O2 (stereo unspecified) | - | 0 | 0 | - | 0 | 0
Cc1ccc(OCCSc2nc3ccccc3[nH]2)cc1 | - | - | - | 0 | - | -
Cc1occc1C(=O)NNC(=O)c1ccccc1F | - | - | - | 0 | - | -
CCOC(=O)c1[nH]c2ccc(F)cc2c1NC(=O)c1cc(OC)c(OC)c(OC)c1 | 0 | 0 | 0 | 0 | 0 | 30
CCOC(=O)CSc1nnnn1-c1cc(OC)c(Cl)cc1OC | 0 | 0 | 0 | 0 | 0 | 0
Cc1nn(-c2ccccc2)c2sc(-c3n[nH]c(=S)o3)cc12 | 78 | 0 | 0 | 0 | 0 | 0
CC(NS(=O)(=O)c1cccc(Cl)c1)C(=O)Nc1ccc(-c2nc3ccccc3s2)cc1 (stereo unspecified) | - | 0 | 0 | - | 0 | 0
COc1ccc(C2C(C(=O)Nc3ccc4c(c3)OCCO4)c3ccccc3C(=O)N2C)cc1 (stereo unspecified) | - | 0 | 0 | - | 0 | 31
CCOc1ccc(C(=O)NCC2(C)CC(NC(=O)c3ccc(OCC)cc3)CC(C)(C)C2)cc1 (stereo unspecified) | - | - | - | 0 | - | -
Cc1ccc(N(CC(O)Cn2c3ccccc3c3ccccc32)S(C)(=O)=O)cc1 (stereo unspecified) | - | 0 | 0 | 0 | 0 | 51.0
COC(=S)N/C(=N/S(=O)(=O)c1ccc(Br)cc1)c1ccccc1 | - | - | - | 0 | - | -
CC(C)C(=O)Nc1cccc(C(=O)Nc2nncs2)c1 | 0 | 0 | 0 | 0 | 0 | 0
SMILES | tolC growth inh | PostGolgi yeast | PLAP activator | HePTP inh | E coli WT exp | PostGolgi ctrl
C/C(=N\Oc1cccc(F)n1)c1ccc(Cl)cc1Cl | - | 0 | 0 | - | 0 | 0
COc1ccccc1Cn1nnc2c(=O)[nH]c(C3CCN(C(=O)c4ccc(F)cc4)CC3)nc21 | 0 | 0 | 0 | 0 | 0 | 0
Cc1ccc(S(=O)(=O)N2CC3CCC2C3)cc1 (stereo unspecified) | 0 | 0 | 0 | 0 | 0 | 0
CCc1cc(=O)oc2c(C)c(O)c(CN(C)C)cc12 | 0 | 0 | 0 | 0 | 0 | 0
Cc1cc(C(F)F)n2ncc(C(=O)NCCc3ccc(Cl)cc3)c2n1 | - | 0 | 0 | - | 0 | 49
COc1c(S(=O)(=O)n2nc(C)cc2C)ccc(Cl)c1Cl | 0 | 0 | 0 | 0 | 0 | 31
CC(C)NC(=O)c1onc(CSc2ccc(C(C)C)cc2)c1C(=O)O | - | 0 | 0 | - | 0 | 0
O=c1c2c(nc3n1CCCCC3)sc1c(O)c(Br)ccc12 | - | 0 | 0 | - | 0 | 54
Cc1cc(N2CCN(c3cccc(C(F)(F)F)c3)CC2)n2ncnc2n1 | 0 | 0 | 0 | 0 | 0 | 0
COCCNC(=O)C(c1ccc(F)cc1)N(CC1CCCO1)C(=O)CCC(=O)Nc1ccccn1 (stereo unspecified) | 0 | 31 | 0 | 0 | 0 | 0
CCOc1ccc(N(CC(=O)Nc2cccc(Cl)c2)S(=O)(=O)c2c(C)noc2C)cc1 | 73 | 0 | 0 | 0 | 0 | 45
Cc1cccc(NS(=O)(=O)c2ccc(C3CCCCC3)cc2)c1 | - | 0 | 0 | - | 0 | 50
CCN(CC)c1nc2ccccc2nc1C(C#N)C(=O)NCCCOC (stereo unspecified) | 0 | 0 | 0 | 0 | 0 | 0
CCN1CCc2c(C#N)c(N3CCOCC3)nc(NCc3ccccc3)c2C1 | 0 | 0 | 0 | 0 | 0 | 36
O=c1c2c3c(sc2ncn1/N=C/c1ccc([N+](=O)[O-])o1)CCCC3 | - | 105 | 0 | - | 0 | 60
C/C(=N\N=C(/N)SC1CC(=O)N(c2ccc(Cl)c(Cl)c2)C1=O)c1cccs1 (stereo unspecified) | - | 102 | 0 | - | 0 | 57
O=C(CSc1nnc(NC(=O)C2CCC2)s1)NC1CC1 | 0 | 0 | 0 | 0 | 0 | 0
CC(C)CCn1c(Oc2ccccc2Cl)nc2c1c(=O)n(C)c(=O)n2C | - | 0 | 0 | - | 0 | 32
CN1C(=O)/C(=N/OC(=O)c2ccc(Cl)cc2)c2ccccc21 | - | - | - | 0 | - | -
CCOC(=O)c1cc(CC)sc1NC(=O)Cc1ccsc1 | 73 | 0 | 0 | 0 | 0 | 0
CS(=O)(=O)c1sc2nc(-c3cccs3)cc(-c3ccccc3)c2c1N | 0 | 0 | 0 | 0 | 0 | 0
CCC(CC)c1nnc(NC(=O)c2c(-c3ccccc3)noc2C)s1 | 79 | 0 | 0 | 0 | 0 | 0
O=S(=O)(NCC(c1cccnc1)N1CCN(c2ccccc2)CC1)c1cc(F)ccc1F (stereo unspecified) | 0 | 95 | 0 | 0 | 0 | 75
COCCCn1nnnc1SCC(=O)Nc1nc(C)c(C)s1 | 0 | 0 | - | 0 | 0 | 0
COc1cccc2sc(Nc3nc(-c4ccccn4)cs3)nc12 | 98 | 98 | 0 | 0 | 0 | 87
SMILES | tolC growth inh | PostGolgi yeast | PLAP activator | HePTP inh | E coli WT exp | PostGolgi ctrl
CC1=C/C(=N\OS(=O)(=O)c2ccccc2)C(C)=CC1=O | - | 35.6 | 0 | - | 0 | 48.5
O=C(CN(C(=O)c1ccccc1Cl)C1CCCCC1)Nc1ccc(Cl)c([N+](=O)[O-])c1 | - | 0 | 0 | - | 0 | 35.6
COc1cc2nc(NCCN3CCOCC3)n3nc(-c4ccccc4)nc3c2cc1OC | 0 | - | - | 0 | - | -
O=C(COC(=O)COc1ccc(Nc2ccccc2)cc1)NCc1ccco1 | 0 | 0 | 0 | 0 | 0 | 0
O=C(Nc1ccc(Cl)cn1)c1ccc2ccccc2n1 | - | 0 | 0 | - | 0 | 0
Cc1cc(C)c(C#N)c(SCC(=O)N2CCN(Cc3ccccc3)CC2)n1 | 0 | 0 | 0 | 0 | 0 | 31
CCc1nnc2sc(-c3cc(-c4ccccc4)nc4ccccc34)nn12 | 0 | 0 | 0 | 0 | 0 | 34
